Assay results from ChEMBL document CHEMBL1125182, “A new class of analogues of the bifunctional radiosensitizer alpha-(1-aziridinylmethyl)-2-nitro-1H-imidazole-1-ethanol (RSU 1069): the cycloalkylaziridines” (J Med Chem, 1991).

What was measured:
[1] = tested on: Mus musculus; assay: In vivo radiosensitizing activity measured as maximum tolerated dose in mice.; assay type: functional
[2] = (§1) IC50 of oxic to that of IC50 of hypoxic was determined in V79 cells; hypoxia selective cytotoxicity.; assay type: functional, Cricetulus griseus
Summary of the method: (§2)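 V79-171b Chinese hamster cells in RPMI 1640 with 10% fetal calf serum, plated and incubated ca. 18 h at 37 °C, then exposed to a range of compound concentrations for 1 h at 37 °C under oxic or hypoxic conditions. Cells rinsed, colonies grown; ratio taken as IC50(oxic)/IC50(hypoxic). Means of replicate experiments agreeing within ±20%.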

[3] = species on record: Cricetulus griseus; assay: The efficiency of radiosensitization is the concentration required to give an SER of 1.6 (in vitro); assay type: functional
Summary of the method: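 Chinese hamster V79-171b monolayers in RPMI 1640 with 10% FCS, plated ~18 h at 37 °C. Made hypoxic with 95% N2/5% CO2 for 1 h, then given X-rays (320 kV, ~1.5 Gy/min) at room temperature. Drug removed after irradiation; colonies of ≥50 cells scored after 6-7 days. SER is the dose ratio for 25% survival on hypoxic curves ±compound; C1.6 read from SER-versus-concentration plot.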

[4] = Plating efficiency of drug treated irradiated tumors relative to irradiated only group; assay type: ADME
Summary of the method: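 Mice bearing KHT fibrosarcoma (200–500 mg, hypoxic fraction ca. 20%) given vehicle or compound ip 30–120 min before 15 Gy X-rays. Tumours were excised 18 h later, dissociated to single cells and plated in soft agar. Colonies were stained and counted after 12–16 days. Plating efficiency is relative to the irradiated-only group.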

[5] = Sensitizer enhancement ratio(SER) determined at the maximum nontoxic dose by measuring the number of cells killed at a conc […] (in vitro); assay type: functional, Cricetulus griseus
Summary of the method: (§3)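 V79-171b cells in RPMI 1640 with 10% FCS, held at maximum nontoxic drug level. Made hypoxic by 95% N2/5% CO2 purge for 1 h, then X-irradiated at room temperature (320 kV, ca. 1.5 Gy/min). Drug medium replaced and colonies (≥50 cells) scored at 6-7 days, 37 °C. SER = ratio of doses giving 25% survival on hypoxic curves without vs with drug.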

[6] = Partition coefficient measured between octanol and 0.05 M NH4PO4 (pH 7.4) using shake-flask method; assay type: physicochemical; details: octanol/0.05 M NH4PO4 buffer
[7] = tested on: V79; assay: as §1; assay type: functional; details: Cricetulus griseus; summary of the method: as §2
[8] = Sensitizer enhancement ratio(SER) determined at the maximum nontoxic dose by measuring the number of cells killed at a conc 0.38 mM (in vitro); assay type: functional, Cricetulus griseus; summary of the method: as §3
[9] = Sensitizer enhancement ratio(SER) determined at the maximum nontoxic dose by measuring the number of cells killed at a conc 3 mM (in vitro); assay type: functional, Cricetulus griseus; summary of the method: as §3
[10] = Sensitizer enhancement ratio(SER) determined at the maximum nontoxic dose by measuring the number of cells killed at a conc 1.5 mM (in vitro); assay type: functional, Cricetulus griseus; summary of the method: as §3
[11] = Sensitizer enhancement ratio(SER) determined at the maximum nontoxic dose by measuring the number of cells killed at a conc 0.75 mM (in vitro); assay type: functional, Cricetulus griseus
[12] = Sensitizer enhancement ratio(SER) determined at the maximum nontoxic dose by measuring the number of cells killed at a conc 2 mM (in vitro); assay type: functional, Cricetulus griseus
[13] = Sensitizer enhancement ratio(SER) determined at the maximum nontoxic dose by measuring the number of cells killed at a conc 10 mM (in vitro); assay type: functional, Cricetulus griseus
[14] = Sensitizer enhancement ratio(SER) determined at the maximum nontoxic dose by measuring the number of cells killed at a conc 3.0 mM (in vitro)
[15] = Sensitizer enhancement ratio(SER) determined at the maximum nontoxic dose by measuring the number of cells killed at a conc 1.9 (in vitro); assay type: functional, Cricetulus griseus; summary of the method: as §3

Row | Structure (SMILES) | MTD [1] | Hypoxic selectivity ratio (IC50 oxic / IC50 hypoxic) [2] | C1.6 [3] | Fold reduction [4] | logD [6] | SER [9] | also measured
1 | O=[N+]([O-])c1nccn1CC(O)CN1CC1 (stereo unspecified) | 100 mg/kg | 50 | 0.33 mM | 6.7 | 0.33 | – | SER [5]: 1.9
2 | O=[N+]([O-])c1nccn1CC(O)CN1C2CCOCC21 (stereo unspecified) | 800 mg/kg | – | – | 5.7 | 0.07 | – | Cytotoxicity [7]: Unstable; SER [5]: 1.3
3 | O=[N+]([O-])c1nccn1CC(O)CN1C2CCc3ccccc3C21 (stereo unspecified) | – | 1.2 | – | – | 2.15 | – | SER [8]: 1.2
4 | O=[N+]([O-])c1nccn1CC(O)CNC1C2CCC(C2)[C@@H]1Br (stereo partly specified) | – | 1.3 | 0.35 mM | – | 1.36 | 2.1 | –
5 | CC1CCCC2C1N2CC(O)Cn1ccnc1[N+](=O)[O-] (stereo unspecified) | 500 mg/kg | 1 | 0.75 mM | 2.1 | 1.55 | – | SER [10]: 2
6 | O=[N+]([O-])c1nccn1CC(O)CNC1COCC[C@@H]1Br (stereo partly specified) | 1500 mg/kg | 1.2 | 1.8 mM | 13 | -0.17 | 1.8 | –
7 | O=[N+]([O-])c1nccn1CC(O)CNC1CCCC[C@@H]1Br (stereo partly specified) | 700 mg/kg | 2.5 | 0.35 mM | 4.5 | 1.21 | – | SER [11]: 2.4
8 | CCOC(=O)C1CCC2C(C1)N2CC(O)Cn1ccnc1[N+](=O)[O-] (stereo unspecified) | – | 1.1 | 3 mM | – | 1.13 | 2 | –
9 | O=[N+]([O-])c1nccn1CC(O)CN1CCC1 (stereo unspecified) | – | 1 | – | – | -1.51 | – | SER [12]: 2
10 | O=C(O)C1CCN1CC(O)Cn1ccnc1[N+](=O)[O-] (stereo unspecified) | – | 1 | – | – | -2.02 | – | SER [13]: 2.3
11 | O=[N+]([O-])c1nccn1CC(O)CN1C2CCCC21 (stereo unspecified) | 450 mg/kg | 2 | 0.48 mM | 6.1 | 0.37 | – | SER [5]: 2
12 | O=[N+]([O-])c1nccn1CC(O)CN1C2C3CCC(C3)C21 (stereo unspecified) | – | 1.4 | 3 mM | – | 1.6 | 1.6 | –
13 | O=[N+]([O-])c1nccn1CC(O)CN1C2CCCCCC21 (stereo unspecified) | – | 1.4 | 1 mM | – | 1.44 | 1.7 | –
14 | COC(=O)C1CCN1CC(O)Cn1ccnc1[N+](=O)[O-] (stereo unspecified) | – | 1 | – | – | -0.29 | – | SER [14]: 2.1
15 | O=[N+]([O-])c1nccn1CC(O)CN1C2CCCCCCC21 (stereo unspecified) | 500 mg/kg | 1.2 | 0.75 mM | 2.6 | 1.84 | 2.1 | –
16 | O=[N+]([O-])c1nccn1CC(O)CN1C2CCCCC21 (stereo unspecified) | 400 mg/kg | 1.6 | 0.35 mM | 3.91 | 1.07 | – | SER [15]: 1.9
17 | O=[N+]([O-])c1nccn1CC(O)CNC1CCC[C@H]1Br (stereo partly specified) | 1000 mg/kg | 2.5 | 0.75 mM | 4.3 | 0.43 | – | SER [10]: 2.3
